ChEMBL document CHEMBL4627337, “Synthesis and pharmacokinetic study of a 11C-labeled cholesterol 24-hydroxylase inhibitor using 'in-loop' [11C]CO2 fixation method” (Bioorg Med Chem Lett, 2020)

Key:
[1] = biological target: Cholesterol 24-hydroxylase (Homo sapiens, UniProt Q9Y6A2); test: Binding affinity to truncated d(2-50) 4His-tagged human CYP46A1 expressed in Escherichia coli DH5alpha as cholesterol-24 hydroxylation using cholesterol as substrate incubated for 30 mins in presence of NADPH cytochrome P450 oxidoreductase by gas chromatography-mass spectrometry
Chain of Cholesterol 24-hydroxylase (Q9Y6A2 whole entry, the tested form may be a part): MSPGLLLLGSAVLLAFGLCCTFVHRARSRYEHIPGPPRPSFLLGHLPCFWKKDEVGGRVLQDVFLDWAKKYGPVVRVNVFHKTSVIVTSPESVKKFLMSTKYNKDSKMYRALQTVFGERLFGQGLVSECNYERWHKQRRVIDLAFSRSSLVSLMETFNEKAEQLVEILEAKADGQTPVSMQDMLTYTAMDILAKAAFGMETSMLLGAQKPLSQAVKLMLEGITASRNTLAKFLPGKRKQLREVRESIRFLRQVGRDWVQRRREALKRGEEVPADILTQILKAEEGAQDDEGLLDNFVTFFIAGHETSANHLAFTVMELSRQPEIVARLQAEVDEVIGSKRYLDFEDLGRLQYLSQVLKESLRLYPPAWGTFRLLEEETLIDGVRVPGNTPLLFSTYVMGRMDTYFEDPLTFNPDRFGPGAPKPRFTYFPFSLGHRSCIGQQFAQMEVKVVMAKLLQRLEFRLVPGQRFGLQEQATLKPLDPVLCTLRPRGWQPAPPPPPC

[2] = Drug uptake in iv dosed mouse small intestine assessed as per gram of wet tissue measured after 5 to 60 mins; format: ADME, organism-based; details: read-out: Drug uptake
Outline: (§1)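 Ex vivo whole-body biodistribution in mice after intravenous radioligand injection. Tissues collected at 5, 15, 30 and 60 min; radioactivity expressed as %ID/g, mean ± SD, n = 4 per time point.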

[3] = Drug uptake in CD1 mouse brain assessed as standard uptake value after 0.5 mins; format: ADME, tissue-based; details: in vivo
Outline: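 Dynamic PET acquisition in CD-1 mice over 60 min after radioligand injection; brain time–activity curves expressed as standard uptake value. Blocking arm pretreated with 2-phenylcyclopropan-1-amine (3 mg/kg); uptake compared by area under the curve.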

[4] = Stability in saline containing 5% ethanol assessed as compound radiolysis after 90 mins post formulation; format: physicochemical; details: buffer, 1.5 h
Outline: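 Radiotracer formulated in saline containing 5% ethanol and held for 90 min after formulation, then checked for radiolysis.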

[5] = Lipophilicity, logD of compound in n-octanol and phosphate buffered saline by shake flask method; format: physicochemical
Outline: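 Shake-flask partition of the 11C-labeled compound between n-octanol and phosphate buffered saline; logD calculated from the distribution of radioactivity between phases.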

[6] = Drug uptake in iv dosed mouse kidney assessed as per gram of wet tissue measured after 5 to 60 mins; format: ADME, organism-based; details: read-out: Drug uptake
Outline: as §1

[7] = Drug uptake in iv dosed mouse brain after 5 to 60 mins; format: ADME, organism-based; details: in vivo
Outline: as §1

[8] = Drug uptake in iv dosed mouse lung assessed as per gram of wet tissue measured after 5 to 60 mins; format: ADME, organism-based; details: read-out: Drug uptake
Outline: as §1

[9] = Drug uptake in iv dosed mouse pancreas assessed as per gram of wet tissue measured after 5 to 60 mins; format: ADME, organism-based; details: read-out: Drug uptake
Outline: as §1

[10] = Tmax in iv dosed mouse small intestine; format: ADME, organism-based
Outline: as §1

[11] = Drug uptake in dosed iv mouse liver assessed as per gram of wet tissue measured after 5 to 60 mins; format: ADME, organism-based; details: read-out: Drug uptake
Outline: as §1

| Ki [1] | tissue uptake [2] | SUV [3] | Stability [4] | logD [5] | tissue uptake [6] | Drug uptake [7] | tissue uptake [8] | tissue uptake [9] | Tmax [10] | tissue uptake [11] | SMILES |
| --- | --- | --- | --- | --- | --- | --- | --- | --- | --- | --- | --- |
| 7.3 µM |  |  |  |  |  |  |  |  |  |  | O=C(NCc1ccccc1)N1CCN(c2cncnc2-c2ccccc2)CC1 |
|  | > 10 %ID/g | 0.42 | Stable | 3.05 | > 10 %ID/g | Active | > 10 %ID/g | > 10 %ID/g | 30 min | > 10 %ID/g | O=[11C](NCc1ccccc1)N1CCN(c2cncnc2-c2ccccc2)CC1 |
